Experimental data collected from several papers.
Protocols differ between the studies behind these lines.
Tyrosine-protein phosphatase YopH: Tyrosine-protein phosphatase YopH (Yersinia enterocolitica, UniProt P15273)
DRD1: D(1A) dopamine receptor (DRD1, Homo sapiens, UniProt P21728)

SMILES	target	assay	conditions	endpoint	result
CN(C)c1ccc(/C=C/c2cc(/C=C/c3ccc(N(C)C)cc3)n3n[n+](C)nc3n2)cc1	Tyrosine-protein phosphatase YopH	enzyme activity, inhibitor		IC50	4.44 µM
CC=C1[C@H]2C=C(C)C[C@]1(N)c1cc(O)c(=O)[nH]c1C2	Cholinesterase (BCHE, Equus caballus, UniProt P81908)	enzyme activity, inhibitor, Ellman		IC50	155 µM
C[C@H](N)Cc1ccccc1	Neuronal acetylcholine receptor subunit alpha-7 (Chrna7, Mus musculus, UniProt P49582)	ligand displacement, radioligand	cell membranes	Ki	49.7 µM
O=C(O)c1cc(-c2ccc([C@H]3C[C@H]4C[C@@H]3NC4=O)cc2)c2ccc(-c3ccc(C(F)(F)F)cc3)cc2c1	DRD1	cell-free assay, radioligand		Ki	1.4 to 2.2 µM
CNC(C)C(=O)c1ccccc1 (racemic)	Sodium-dependent serotonin transporter (SLC6A4, Homo sapiens, UniProt P31645)	calcium signal, agonist, fluorescence		EC50	24.8 µM
[Na+].[Na+].[Na+].[O]=[V]([O-])([O-])[O-]	Tyrosine-protein phosphatase YopH	enzyme activity, inhibitor		Ki	1.58 µM
CC(C)CCC[C@@H](C)[C@H]1CC[C@H]2[C@@H]3CC=C4C[C@@H](O)CC[C@]4(C)[C@H]3CC[C@]12C	hly (Listeria monocytogenes, UniProt P13128)	binding	pH 5.5	Kd	0.296 µM
NNC(=O)c1ccncc1	Adenosylmethionine-8-amino-7-oxononanoate aminotransferase (Mycobacterium tuberculosis, UniProt P9WQ81)	enzyme activity, inhibitor		Ki	> 100 µM
O=C(O)c1cc(-c2ccc([C@@H]3C[C@@H]4C[C@H]3CN4)cc2)c2ccc(-c3ccc(C(F)(F)F)cc3)cc2c1	DRD1	cell-free assay, radioligand		Ki	1.4 to 2.2 µM
